Each structure is given as a SMILES string.

Our source for the IC50 and Selectivity values is ChEMBL document CHEMBL1132219, “Synthesis of novel phenserine-based-selective inhibitors of butyrylcholinesterase for Alzheimer's disease” (J Med Chem, 1999).

The target in one experiment is Cholinesterase (Homo sapiens, UniProt P06276). In words: Ability to inhibit butyrylcholinesterase (BChE), freshly prepared from human plasma. The format is cell-free.
The target in experiment [1] is T1, Cholinesterases; ACHE & BCHE (Homo sapiens) (UniProt P06276+P22303). In words: AChE selectivity = IC50(BChE) / IC50(AChE). The format is protein assay.
A further experiment concerns the target Acetylcholinesterase (Homo sapiens, UniProt P22303). In words: Ability to inhibit acetylcholinesterase (AChE), freshly prepared from human erythrocytes. Put shortly:
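AChE from freshly collected blood: erythrocytes washed five times in isotonic saline, lysed in 9 volumes of 0.1 M Na3PO4 pH 7.4 with 0.5% Triton-X, diluted to final 1:200. Compounds preincubated with enzyme 30 min at room temperature, then with substrate and DTNB 25 min at 37 °C, pH 8.0. Final range 0.3 nM–[…] in half-log steps. IC50 from logit-activity versus log concentration. Four runs.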

Experiment [2] has as its target T1, Cholinesterases; ACHE & BCHE (Homo sapiens). The experiment can be described thus: BChE selectivity = IC50(AChE) / IC50(BChE). The format is protein assay.

T1 sequence (P06276 whole entry, looked up): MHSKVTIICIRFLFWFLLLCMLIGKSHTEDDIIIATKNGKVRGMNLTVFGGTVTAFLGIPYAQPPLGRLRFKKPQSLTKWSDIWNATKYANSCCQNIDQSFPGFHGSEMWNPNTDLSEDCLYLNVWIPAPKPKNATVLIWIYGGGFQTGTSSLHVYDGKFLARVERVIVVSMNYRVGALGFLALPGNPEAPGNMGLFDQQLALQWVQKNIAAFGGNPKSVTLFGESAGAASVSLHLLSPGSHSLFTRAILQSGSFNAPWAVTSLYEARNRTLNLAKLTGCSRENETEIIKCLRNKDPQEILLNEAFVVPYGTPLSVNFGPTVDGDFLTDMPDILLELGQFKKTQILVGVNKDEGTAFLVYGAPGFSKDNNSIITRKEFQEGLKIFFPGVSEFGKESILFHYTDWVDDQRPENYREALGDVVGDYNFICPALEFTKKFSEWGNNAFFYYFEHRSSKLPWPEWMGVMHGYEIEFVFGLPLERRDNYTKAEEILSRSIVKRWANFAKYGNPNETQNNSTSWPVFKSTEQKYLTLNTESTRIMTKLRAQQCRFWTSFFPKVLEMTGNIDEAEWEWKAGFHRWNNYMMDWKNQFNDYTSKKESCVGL
T1 sequence (P22303 whole entry, looked up): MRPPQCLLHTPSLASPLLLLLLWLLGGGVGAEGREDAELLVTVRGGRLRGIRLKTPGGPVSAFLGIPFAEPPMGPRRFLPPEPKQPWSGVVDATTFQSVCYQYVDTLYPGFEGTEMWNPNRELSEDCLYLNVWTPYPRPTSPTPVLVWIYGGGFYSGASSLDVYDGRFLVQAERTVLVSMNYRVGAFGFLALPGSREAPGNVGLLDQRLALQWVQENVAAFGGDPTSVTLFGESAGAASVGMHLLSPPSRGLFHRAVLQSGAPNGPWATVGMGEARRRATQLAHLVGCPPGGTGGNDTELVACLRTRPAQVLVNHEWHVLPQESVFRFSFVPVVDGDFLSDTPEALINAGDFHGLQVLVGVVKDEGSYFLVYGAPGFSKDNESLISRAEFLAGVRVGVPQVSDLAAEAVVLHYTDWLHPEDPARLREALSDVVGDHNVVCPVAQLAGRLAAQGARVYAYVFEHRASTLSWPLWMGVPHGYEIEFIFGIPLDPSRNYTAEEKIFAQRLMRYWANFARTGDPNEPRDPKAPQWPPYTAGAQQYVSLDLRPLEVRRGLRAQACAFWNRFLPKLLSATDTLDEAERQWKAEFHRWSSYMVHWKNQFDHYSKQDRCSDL
Cholinesterase, sequence (P06276 whole entry): as the sequence (P06276 whole entry, looked up) above
Acetylcholinesterase, sequence (P22303 whole entry): as the sequence (P22303 whole entry, looked up) above

The IC50 is the concentration that gives 50% inhibition. A high value points to lower potency. With `Cc1ccccc1NC(=O)Oc1ccc2c(c1)[C@]1(C)CCN(C)C1N2` (some centres not stated), the values for the concentration for half-maximal inhibition (IC50) against Cholinesterase and at Acetylcholinesterase were 1.43 µM and 0.04 µM, respectively. In experiment [1], this compound gave a Selectivity of 36.

Consider `Cc1ccccc1NC(=O)Oc1ccc2c(c1)[C@]1(C)CCN(C)C1N2Cc1ccccc1` (some centres not stated), for which the IC50 turned out to be 0.6 µM against Cholinesterase and 0.1 µM at Acetylcholinesterase. Also, the Selectivity in experiment [1] amounted to 6.

In turn, `CC(C)c1ccc(NC(=O)Oc2ccc3c(c2)[C@]2(C)CCNC2N3)cc1` (some centres not stated) registered a Selectivity in experiment [2] of 110. In addition, the IC50 against Cholinesterase turned out to be 0.001 µM; at Acetylcholinesterase it was 0.11 µM.

Compound `Cc1ccccc1NC(=O)Oc1ccc2c(c1)[C@]1(C)CCN(Cc3ccccc3)C1N2Cc1ccccc1` (some centres not stated) displayed a Selectivity in experiment [2] of 3. Further, the IC50 was 0.641 µM against Cholinesterase and 1.76 µM against Acetylcholinesterase.

Regarding `Cc1ccccc1NC(=O)Oc1ccc2c(c1)[C@]1(C)CCN(C)C1N2C` (some centres not stated), half-maximal inhibition against Acetylcholinesterase (IC50) required 0.0103 µM.

With `Cc1ccccc1NC(=O)Oc1ccc2c(c1)[C@]1(C)CCNC1N2C` (some centres not stated), the IC50 against Cholinesterase was 2.17 µM; at Acetylcholinesterase it was 0.017 µM. The same compound showed a Selectivity in experiment [1] of 127.

On to `Cc1ccccc1NC(=O)Oc1ccc2c(c1)[C@]1(C)CCN(CCc3ccccc3)C1N2C` (some centres not stated), for which the IC50 was found to be 1.79 µM against Cholinesterase and 0.55 µM against Acetylcholinesterase. Also, in experiment [1], the Selectivity came out at 3.

Consider `CC(C)c1ccc(NC(=O)Oc2ccc3c(c2)[C@]2(C)CCNC2N3C)cc1` (some centres not stated), for which the Selectivity in experiment [2] was 39. The figures for the IC50 against Cholinesterase and on Acetylcholinesterase were 0.0083 µM and 0.324 µM, respectively.

With `CC(C)c1ccc(NC(=O)Oc2ccc3c(c2)[C@]2(C)CCN(C)C2N3)cc1` (some centres not stated), in experiment [2], the Selectivity amounted to 26. Besides, the IC50 at Cholinesterase was found to be 0.078 µM; against Acetylcholinesterase, 2.02 µM.

Consider `CN1CC[C@@]2(C)c3cc(OC(=O)Nc4ccccc4)ccc3N(C)C12` (some centres not stated), for which the Selectivity in experiment [1] came out at 65.

Regarding `CC(C)c1ccc(NC(=O)Oc2ccc3c(c2)[C@]2(C)CCN(CCc4ccccc4)C2N3C)cc1` (some centres not stated), the IC50 against Cholinesterase is 0.006 µM; on Acetylcholinesterase it was above 30 µM.

`CC(C)c1ccc(NC(=O)Oc2ccc3c(c2)[C@]2(C)CCN(Cc4ccccc4)C2N3Cc2ccccc2)cc1` (some centres not stated) gave a Selectivity in experiment [2] above 227. The IC50 at Cholinesterase was 0.132 µM; against Acetylcholinesterase it was above 30 µM.

Turning to `CC(C)c1ccc(NC(=O)Oc2ccc3c(c2)[C@]2(C)CCN(C)C2N3Cc2ccccc2)cc1` (some centres not stated), the Selectivity in experiment [2] turned out to be 152. Besides, the IC50 on Cholinesterase is 0.085 µM; at Acetylcholinesterase, 13 µM.

Turning to `Cc1ccccc1NC(=O)Oc1ccc2c(c1)[C@]1(C)CCNC1N2` (some centres not stated), the IC50 was 0.396 µM on Cholinesterase and 0.285 µM against Acetylcholinesterase. The compound also yielded a Selectivity in experiment [1] of 1.
